Measured values from ChEMBL document CHEMBL3352424, “Synthesis, biological evaluation and 3D-QSAR study of hydrazide, semicarbazide and thiosemicarbazide derivatives of 4-(adamantan-1-yl)quinoline as anti-tuberculosis agents” (Eur J Med Chem, 2014).
Converted amounts (≈) assume the structure as drawn.

Assays:
[1] = tested on: Mycobacterium tuberculosis; test: Antitubercular activity against Mycobacterium tuberculosis H37Rv strain at 6.25 ug/ml by microplate alamar blue assay; assay type: functional
[2] = tested on: L929; test: Cytotoxicity against mouse L929 cells assessed as reduction in cell viability up to 200 ug/ml after 5 days by MTT assay; assay type: cell-based; conditions: l929, 120 h
Outline: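 MTT viability assay in mouse fibroblasts, run on compounds active against TB, with 200 µg/mL as the highest test concentration.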

[3] = tested on: Mycobacterium tuberculosis; test: Antitubercular activity against Mycobacterium tuberculosis H37Rv strain by BACTEC 460 radiometric assay; assay type: functional, organism-based

| SMILES | inhibition at 6.25 µg/mL [1] | Activity [2] | IC50 [3] | MIC90 [3] | MIC99 [3] |
| --- | --- | --- | --- | --- | --- |
| O=C(NNC(=O)c1cc(C23CC4CC(CC(C4)C2)C3)c2ccccc2n1)NC1CCCC1 | 84% | Non-toxic | 2.75 µM | 6.25 µg/mL (≈ 14.4 µM) | – |
| CCc1cccc(CC)c1NC(=O)NNC(=O)c1cc(C23CC4CC(CC(C4)C2)C3)c2ccccc2n1 | 27% | Non-toxic | 33.9 µM | 6.25 µg/mL (≈ 12.6 µM) | – |
| O=C(NNC(=O)c1cc(C23CC4CC(CC(C4)C2)C3)c2ccccc2n1)NC1CCCCCCCCCCC1 | 87% | Non-toxic | 1.78 µM | 6.25 µg/mL (≈ 11.8 µM) | – |
| CCCCOc1ccc(NC(=O)NNC(=O)c2cc(C34CC5CC(CC(C5)C3)C4)c3ccccc3n2)cc1 | 61% | Non-toxic | 7.76 µM | 6.25 µg/mL (≈ 12.2 µM) | – |
| O=C(NNC(=O)c1cc(C23CC4CC(CC(C4)C2)C3)c2ccccc2n1)Nc1ccc(F)cc1 | 68% | Non-toxic | 6.46 µM | 6.25 µg/mL (≈ 13.6 µM) | – |
| COc1ccc(NC(=O)NNC(=O)c2cc(C34CC5CC(CC(C5)C3)C4)c3ccccc3n2)cc1 | 78% | Non-toxic | 3.72 µM | 6.25 µg/mL (≈ 13.3 µM) | – |
| Cc1cc(C)c(NC(=O)NNC(=O)c2cc(C34CC5CC(CC(C5)C3)C4)c3ccccc3n2)c(C)c1 | 77% | Non-toxic | 3.89 µM | 6.25 µg/mL (≈ 12.9 µM) | – |
| O=C(NNC(=O)c1cc(C23CC4CC(CC(C4)C2)C3)c2ccccc2n1)Nc1cccc(F)c1 | 78% | Non-toxic | 3.8 µM | 6.25 µg/mL (≈ 13.6 µM) | – |
| O=C(NNC(=S)Nc1ccccc1)c1cc(C23CC4CC(CC(C4)C2)C3)c2ccccc2n1 | 12% | Non-toxic | 100 µM | 6.25 µg/mL (≈ 13.7 µM) | – |
| O=C(NNC(=S)NC1CCCCC1)c1cc(C23CC4CC(CC(C4)C2)C3)c2ccccc2n1 | 0% | Non-toxic | – | 6.25 µg/mL (≈ 13.5 µM) | – |
| O=C(NNC(=S)Nc1cccc2ccccc12)c1cc(C23CC4CC(CC(C4)C2)C3)c2ccccc2n1 | 44% | Non-toxic | 15.8 µM | 6.25 µg/mL (≈ 12.3 µM) | – |
| O=C(NNC(=S)Nc1cccc(Cl)c1Cl)c1cc(C23CC4CC(CC(C4)C2)C3)c2ccccc2n1 | 74% | Non-toxic | 4.17 µM | 6.25 µg/mL (≈ 11.9 µM) | – |
| COc1ccc(OC)c(NC(=S)NNC(=O)c2cc(C34CC5CC(CC(C5)C3)C4)c3ccccc3n2)c1 | 81% | Non-toxic | 2.82 µM | 6.25 µg/mL (≈ 12.1 µM) | – |
| O=C(NNC(=S)Nc1cc(Cl)ccc1Cl)c1cc(C23CC4CC(CC(C4)C2)C3)c2ccccc2n1 | 43% | Non-toxic | 15.8 µM | 6.25 µg/mL (≈ 11.9 µM) | – |
| Cc1ccc(NC(=S)NNC(=O)c2cc(C34CC5CC(CC(C5)C3)C4)c3ccccc3n2)cc1 | 23% | Non-toxic | 45.7 µM | 6.25 µg/mL (≈ 13.3 µM) | – |
| Cc1cccc(C)c1NC(=S)NNC(=O)c1cc(C23CC4CC(CC(C4)C2)C3)c2ccccc2n1 | 51% | Non-toxic | 12.3 µM | 6.25 µg/mL (≈ 12.9 µM) | – |
| CCc1ccccc1NC(=S)NNC(=O)c1cc(C23CC4CC(CC(C4)C2)C3)c2ccccc2n1 | 89% | Non-toxic | 1.58 µM | 6.25 µg/mL (≈ 12.9 µM) | – |
| O=C(NNC(=S)Nc1ccc([N+](=O)[O-])cc1Cl)c1cc(C23CC4CC(CC(C4)C2)C3)c2ccccc2n1 | 96% | Non-toxic | 0.49 µM | 6.25 µg/mL (≈ 11.7 µM) | – |

| SMILES | inhibition at 6.25 µg/mL [1] | Activity [2] | IC50 [3] | MIC90 [3] | MIC99 [3] |
| --- | --- | --- | --- | --- | --- |
| COc1ccc(C)cc1NC(=S)NNC(=O)c1cc(C23CC4CC(CC(C4)C2)C3)c2ccccc2n1 | 12% | Non-toxic | 91.2 µM | 6.25 µg/mL (≈ 12.5 µM) | – |
| O=C(NNC(=S)Nc1ccc([N+](=O)[O-])cc1)c1cc(C23CC4CC(CC(C4)C2)C3)c2ccccc2n1 | 94% | Non-toxic | 0.794 µM | 6.25 µg/mL (≈ 12.5 µM) | – |
| CCNC(=S)NNC(=O)c1cc(C23CC4CC(CC(C4)C2)C3)c2ccccc2n1 | 72% | Non-toxic | 5.89 µM | 6.25 µg/mL (≈ 15.3 µM) | – |
| C=CCNC(=S)NNC(=O)c1cc(C23CC4CC(CC(C4)C2)C3)c2ccccc2n1 | 77% | Non-toxic | 4.07 µM | 6.25 µg/mL (≈ 14.9 µM) | – |
| CC(C)(C)NC(=S)NNC(=O)c1cc(C23CC4CC(CC(C4)C2)C3)c2ccccc2n1 | 90% | Non-toxic | 1.58 µM | 6.25 µg/mL (≈ 14.3 µM) | – |
| O=C(NNC(=S)NCCc1ccccc1)c1cc(C23CC4CC(CC(C4)C2)C3)c2ccccc2n1 | 47% | Non-toxic | 14.5 µM | 6.25 µg/mL (≈ 12.9 µM) | – |
| O=C(NNC(=S)Nc1ccccc1C(F)(F)F)c1cc(C23CC4CC(CC(C4)C2)C3)c2ccccc2n1 | 79% | Non-toxic | 2.88 µM | 6.25 µg/mL (≈ 11.9 µM) | – |
| O=C(NNC(=S)Nc1ccc(OC(F)(F)F)cc1)c1cc(C23CC4CC(CC(C4)C2)C3)c2ccccc2n1 | 89% | Non-toxic | 1.45 µM | 6.25 µg/mL (≈ 11.6 µM) | – |
| COc1cc(NC(=S)NNC(=O)c2cc(C34CC5CC(CC(C5)C3)C4)c3ccccc3n2)cc(OC)c1OC | 46% | Non-toxic | 14.5 µM | 6.25 µg/mL (≈ 11.4 µM) | – |
| CCCCCNC(=O)NNC(=O)c1cc(C23CC4CC(CC(C4)C2)C3)c2ccccc2n1 | 55% | Non-toxic | 11.7 µM | 6.25 µg/mL (≈ 14.4 µM) | – |
| O=C(NNC(=O)c1cc(C23CC4CC(CC(C4)C2)C3)c2ccccc2n1)NC12CC3CC(CC(C3)C1)C2 | 34% | Non-toxic | 24.5 µM | 6.25 µg/mL (≈ 12.5 µM) | – |
| COc1cc(NC(=O)NNC(=O)c2cc(C34CC5CC(CC(C5)C3)C4)c3ccccc3n2)cc(OC)c1OC | 22% | Non-toxic | 41.7 µM | 6.25 µg/mL (≈ 11.8 µM) | – |
| CC(C)(C)c1ccc(NC(=O)NNC(=O)c2cc(C34CC5CC(CC(C5)C3)C4)c3ccccc3n2)cc1 | 37% | Non-toxic | 22.4 µM | 6.25 µg/mL (≈ 12.6 µM) | – |
| CCCCCCNC(=O)NNC(=O)c1cc(C23CC4CC(CC(C4)C2)C3)c2ccccc2n1 | 47% | Non-toxic | 15.8 µM | 6.25 µg/mL (≈ 13.9 µM) | – |
| CCCCCCCCCCCCCCCCNC(=O)NNC(=O)c1cc(C23CC4CC(CC(C4)C2)C3)c2ccccc2n1 | 16% | Non-toxic | 56.2 µM | 6.25 µg/mL (≈ 10.6 µM) | – |
| NNC(=O)c1ccncc1 [ISONIAZID] | – | – | – | – | 0.1 µg/mL (≈ 0.729 µM) |
| CO[C@H]1/C=C/O[C@@]2(C)Oc3c(C)c(O)c4c(O)c(c(/C=N/N5CCN(C)CC5)c(O)c4c3C2=O)NC(=O)/C(C)=C\C=C\[C@H](C)[C@H](O)[C@@H](C)[C@@H](O)[C@@H](C)[C@H](OC(C)=O)[C@@H]1C [RIFAMPIN] | 99% | – | – | – | 0.2 µg/mL (≈ 0.243 µM) |
